Reference: ChEMBL document CHEMBL3352173, “Optimization of pyrrolamide topoisomerase II inhibitors toward identification of an antibacterial clinical candidate (AZD5099)” (J Med Chem, 2014)
Converted amounts (≈) assume the structure as drawn.

How the values were obtained:
[1] = tested on: Staphylococcus aureus; test: Antibacterial activity against methicillin-sensitive Staphylococcus aureus ARC516 infected in neutropenic CD1 mouse thigh model assessed as decrease in bacterial viable counts at 30 mg/kg, ip q24; assay type: functional; conditions: route intraperitoneal
[2] = AUC in methicillin-sensitive Staphylococcus aureus ARC516 infected in neutropenic CD1 mouse thigh model at 30 mg/kg, ip q24; assay type: ADME, organism-based; parameters: dose 30 mg/kg, route intraperitoneal; conditions: in vivo
[3] = tested on: Mus musculus; test: fAUC in methicillin-sensitive Staphylococcus aureus ARC516 infected in neutropenic CD1 mouse thigh model at 30 mg/kg, ip q24; assay type: ADME, organism-based; parameters: dose 30 mg/kg, route intraperitoneal; conditions: in vivo
[4] = tested on: Staphylococcus aureus; test: Antibacterial activity against methicillin-sensitive Staphylococcus aureus ARC516 infected in ip dosed neutropenic CD1 mouse thigh model assessed as decrease in bacterial viable counts treated for q24; assay type: functional; conditions: ARC516, Thigh muscle
[5] = molecular target: T1, ATP-binding cassette sub-family C member 2 (Homo sapiens, UniProt Q92887); test: Stimulation of ATPase activity of human MRP2 assessed as inorganic phosphate
[6] = molecular target: T1, ATP-binding cassette sub-family C member 2; test: Inhibition of ATPase activity of human MRP2 assessed as inorganic phosphate
[7] = molecular target: T2, ATP-binding cassette sub-family C member 2 (Rattus norvegicus, UniProt Q63120); test: Stimulation of ATPase activity of rat Mrp2 assessed as inorganic phosphate
[8] = molecular target: T2, ATP-binding cassette sub-family C member 2; test: Inhibition of ATPase activity of rat Mrp2 assessed as inorganic phosphate
[9] = tested on: Haemophilus influenzae; test: Antimicrobial activity against Haemophilus influenzae by broth microdilution/CLSI method; assay type: functional; conditions: Haemophilus influenzae; for MIC: read-out: MIC
[10] = Clearance in Wistar rat at 10 mg/kg, iv; assay type: ADME, organism-based; parameters: dose 10 mg/kg, route intravenous; conditions: in vivo
[11] = molecular target: DNA gyrase subunit B (Staphylococcus aureus, UniProt P0A0K8); test: Inhibition of ATPase activity of Staphylococcus aureus GyrB
Method in brief: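 IC50 was determined against S. aureus GyrB in the routine screening assay. The enzyme concentration limits resolution below 10 nM.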

[12] = tested on: Streptococcus pneumoniae; test: Antibacterial activity against Streptococcus pneumoniae by broth microdilution/CLSI method; assay type: functional; conditions: Streptococcus pneumoniae; read-out: MIC
[13] = tested on: Streptococcus pyogenes; test: Antimicrobial activity against Streptococcus pyogenes by broth microdilution/CLSI method; assay type: functional
[14] = tested on: Staphylococcus aureus; test: Antimicrobial activity against methicillin-sensitive Staphylococcus aureus by broth microdilution/CLSI method; assay type: functional; conditions: Staphylococcus aureus; read-out: MIC
[15] = tested on: Staphylococcus aureus; test: Antimicrobial activity against methicillin, quinolone-resistant Staphylococcus aureus by broth microdilution/CLSI method; assay type: functional; conditions: Staphylococcus aureus; read-out: MIC
[16] = tested on: Moraxella catarrhalis; test: Antimicrobial activity against Moraxella catarrhalis by broth microdilution/CLSI method; assay type: functional; conditions: Moraxella catarrhalis; read-out: MIC
[17] = tested on: Escherichia coli; test: Antimicrobial activity against wild-type Escherichia coli Eco523 by broth microdilution/CLSI method; assay type: functional; conditions: Escherichia coli, Eco523; read-out: MIC
[18] = tested on: Escherichia coli; test: Antimicrobial activity against Escherichia coli tolC- by broth microdilution/CLSI method; assay type: functional; conditions: Escherichia coli; read-out: MIC
[19] = Octanol-phosphate buffer distribution coefficient, log D of the compound at pH 7.4 by shake flask method; assay type: physicochemical
[20] = Percentage unbound in human plasma; assay type: ADME, cell-free
[21] = Solubility of the compound; assay type: physicochemical
[22] = Ratio of MIC for methicillin, quinolone-resistant Staphylococcus aureus to fraction unbound in human plasma; assay type: ADME
[23] = Clearance in rat at 10 mg/kg, iv; assay type: ADME, organism-based; parameters: dose 10 mg/kg, route intravenous; conditions: in vivo
[24] = Dissociation constant, pKa of the compound; assay type: physicochemical
[25] = Percentage unbound in mouse plasma; assay type: ADME, cell-free
[26] = Bioavailability in CD1 mouse at 10 mg/kg, […]; assay type: ADME, organism-based; conditions: in vivo
[27] = Clearance in CD1 mouse at 10 mg/kg, iv; assay type: ADME, organism-based; parameters: dose 10 mg/kg, route intravenous; conditions: in vivo
[28] = Percentage unbound in rat plasma; assay type: ADME, cell-free
[29] = Percentage unbound in dog plasma; assay type: ADME, cell-free, Canis lupus familiaris
[30] = Bioavailability in dog at 10 mg/kg, iv; assay type: ADME, organism-based, Canis lupus familiaris; conditions: plasma
[31] = Clearance in dog at 10 mg/kg, iv; assay type: ADME, organism-based, Canis lupus familiaris; parameters: dose 10 mg/kg, route intravenous; conditions: plasma
[32] = Clearance in TR-negative Wistar rat at 10 mg/kg, iv; assay type: ADME, organism-based; parameters: dose 10 mg/kg, route intravenous; conditions: in vivo
[33] = tested on: Staphylococcus aureus; test: Antimicrobial activity against Staphylococcus aureus by broth microdilution/CLSI method; assay type: functional
[34] = tested on: Enterococcus faecalis; test: Antimicrobial activity against Enterococcus faecalis by broth microdilution/CLSI method; assay type: functional
[35] = tested on: Enterococcus faecium; test: Antimicrobial activity against Enterococcus faecium by broth microdilution/CLSI method; assay type: functional
[36] = tested on: Haemophilus influenzae; test: Antimicrobial activity against amoxicillin-resistant Haemophilus influenzae by broth microdilution/CLSI method; assay type: functional
[37] = tested on: Staphylococcus aureus; test: Antimicrobial activity against methicillin-resistant Staphylococcus aureus by broth microdilution/CLSI method; assay type: functional
[38] = tested on: Enterococcus faecalis; test: Antimicrobial activity against vancomycin-resistant Enterococcus faecalis by broth microdilution/CLSI method; assay type: functional
[39] = Bioavailability in Wistar rat at 10 mg/kg, […]; assay type: ADME, organism-based; conditions: in vivo
[40] = tested on: Staphylococcus aureus; test: Antimicrobial activity against Staphylococcus aureus ARC516 by broth microdilution/CLSI method; assay type: functional
[41] = tested on: Staphylococcus aureus; test: Antimicrobial activity against 2 times drug resistance selected Staphylococcus aureus ARC516-1F by broth microdilution/CLSI method; assay type: functional
[42] = tested on: Staphylococcus aureus; test: Antimicrobial activity against 2 times drug resistance selected Staphylococcus aureus ARC516-2F by broth microdilution/CLSI method; assay type: functional
[43] = tested on: Staphylococcus aureus; test: Antibacterial activity against methicillin-sensitive Staphylococcus aureus ARC516 infected in neutropenic CD1 mouse thigh model assessed as decrease in bacterial viable counts at 30 mg/kg, ip q6; assay type: functional; conditions: route intraperitoneal
Method in brief: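 Read-out is viable CFU recovered from the infected thigh after treatment. The change is expressed as log CFU relative to the bacterial burden at the start of treatment (the pre-treatment inoculum). Untreated infected controls are run in parallel and counted over the same infection-to-treatment interval.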

[44] = AUC in methicillin-sensitive Staphylococcus aureus ARC516 infected in neutropenic CD1 mouse thigh model at 30 mg/kg, ip q6; assay type: ADME, organism-based; parameters: dose 30 mg/kg, route intraperitoneal; conditions: in vivo
[45] = tested on: Mus musculus; test: fAUC in methicillin-sensitive Staphylococcus aureus ARC516 infected in neutropenic CD1 mouse thigh model at 30 mg/kg, ip q6; assay type: ADME, organism-based; parameters: dose 30 mg/kg, route intraperitoneal; conditions: in vivo
[46] = tested on: Staphylococcus aureus; test: Antibacterial activity against methicillin-sensitive Staphylococcus aureus ARC516 infected in ip dosed neutropenic CD1 mouse thigh model assessed as decrease in bacterial viable counts treated for q6; assay type: functional; conditions: ARC516, Thigh muscle

Sequence of DNA gyrase subunit B (P0A0K8 whole entry): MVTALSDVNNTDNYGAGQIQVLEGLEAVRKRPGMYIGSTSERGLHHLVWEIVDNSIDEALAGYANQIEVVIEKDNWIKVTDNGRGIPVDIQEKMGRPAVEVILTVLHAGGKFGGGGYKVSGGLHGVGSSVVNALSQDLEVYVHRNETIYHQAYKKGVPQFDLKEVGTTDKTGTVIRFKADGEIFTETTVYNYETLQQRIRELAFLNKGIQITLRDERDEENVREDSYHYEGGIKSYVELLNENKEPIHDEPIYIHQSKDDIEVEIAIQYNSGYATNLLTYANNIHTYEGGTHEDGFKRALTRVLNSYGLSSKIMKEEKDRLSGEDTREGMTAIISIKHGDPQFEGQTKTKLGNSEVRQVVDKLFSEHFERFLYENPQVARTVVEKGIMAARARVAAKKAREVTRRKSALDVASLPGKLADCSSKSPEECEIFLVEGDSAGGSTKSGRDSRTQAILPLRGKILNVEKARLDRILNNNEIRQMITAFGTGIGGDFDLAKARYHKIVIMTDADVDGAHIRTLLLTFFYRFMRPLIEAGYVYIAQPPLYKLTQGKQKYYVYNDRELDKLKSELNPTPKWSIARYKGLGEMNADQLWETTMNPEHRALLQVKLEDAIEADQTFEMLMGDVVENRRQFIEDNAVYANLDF
T2 sequence (Q63120 whole entry): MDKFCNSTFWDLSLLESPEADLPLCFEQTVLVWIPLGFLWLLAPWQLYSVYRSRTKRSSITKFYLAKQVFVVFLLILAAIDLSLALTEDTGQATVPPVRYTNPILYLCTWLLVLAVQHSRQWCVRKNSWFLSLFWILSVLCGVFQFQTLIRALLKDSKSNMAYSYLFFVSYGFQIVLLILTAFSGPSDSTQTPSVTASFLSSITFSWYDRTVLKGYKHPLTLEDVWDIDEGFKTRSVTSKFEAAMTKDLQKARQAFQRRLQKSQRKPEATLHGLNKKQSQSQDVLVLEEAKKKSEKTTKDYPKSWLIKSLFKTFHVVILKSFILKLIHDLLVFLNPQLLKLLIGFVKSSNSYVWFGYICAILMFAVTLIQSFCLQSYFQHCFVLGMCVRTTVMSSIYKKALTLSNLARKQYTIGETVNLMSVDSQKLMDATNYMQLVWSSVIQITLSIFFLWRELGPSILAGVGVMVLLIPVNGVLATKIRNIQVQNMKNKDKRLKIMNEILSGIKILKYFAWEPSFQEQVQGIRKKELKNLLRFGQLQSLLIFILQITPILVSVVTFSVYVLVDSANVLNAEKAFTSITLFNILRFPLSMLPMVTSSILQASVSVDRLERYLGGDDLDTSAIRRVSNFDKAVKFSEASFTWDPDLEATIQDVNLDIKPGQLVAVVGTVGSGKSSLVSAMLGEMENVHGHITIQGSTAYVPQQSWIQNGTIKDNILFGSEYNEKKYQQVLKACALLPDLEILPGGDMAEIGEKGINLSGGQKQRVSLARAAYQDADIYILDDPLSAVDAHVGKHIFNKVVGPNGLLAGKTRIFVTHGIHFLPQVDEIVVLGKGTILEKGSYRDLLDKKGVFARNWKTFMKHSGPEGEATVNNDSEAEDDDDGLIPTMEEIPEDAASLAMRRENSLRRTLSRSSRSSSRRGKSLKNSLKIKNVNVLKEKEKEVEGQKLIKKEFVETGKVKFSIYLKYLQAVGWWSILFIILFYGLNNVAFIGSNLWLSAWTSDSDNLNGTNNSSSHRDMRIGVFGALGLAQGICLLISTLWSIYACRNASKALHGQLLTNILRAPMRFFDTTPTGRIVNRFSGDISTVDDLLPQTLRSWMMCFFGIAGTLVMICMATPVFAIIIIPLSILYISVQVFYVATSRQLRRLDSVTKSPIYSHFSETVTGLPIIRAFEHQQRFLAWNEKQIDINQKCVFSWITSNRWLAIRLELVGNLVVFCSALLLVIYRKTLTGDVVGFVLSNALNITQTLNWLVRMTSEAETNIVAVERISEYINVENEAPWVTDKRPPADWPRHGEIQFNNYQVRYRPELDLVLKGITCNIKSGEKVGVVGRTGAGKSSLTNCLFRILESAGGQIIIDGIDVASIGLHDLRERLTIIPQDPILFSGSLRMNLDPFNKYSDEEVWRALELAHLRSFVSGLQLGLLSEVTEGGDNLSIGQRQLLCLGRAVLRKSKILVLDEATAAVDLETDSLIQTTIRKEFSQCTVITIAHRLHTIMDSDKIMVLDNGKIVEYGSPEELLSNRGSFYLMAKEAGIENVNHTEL
T1 sequence (Q92887 whole entry): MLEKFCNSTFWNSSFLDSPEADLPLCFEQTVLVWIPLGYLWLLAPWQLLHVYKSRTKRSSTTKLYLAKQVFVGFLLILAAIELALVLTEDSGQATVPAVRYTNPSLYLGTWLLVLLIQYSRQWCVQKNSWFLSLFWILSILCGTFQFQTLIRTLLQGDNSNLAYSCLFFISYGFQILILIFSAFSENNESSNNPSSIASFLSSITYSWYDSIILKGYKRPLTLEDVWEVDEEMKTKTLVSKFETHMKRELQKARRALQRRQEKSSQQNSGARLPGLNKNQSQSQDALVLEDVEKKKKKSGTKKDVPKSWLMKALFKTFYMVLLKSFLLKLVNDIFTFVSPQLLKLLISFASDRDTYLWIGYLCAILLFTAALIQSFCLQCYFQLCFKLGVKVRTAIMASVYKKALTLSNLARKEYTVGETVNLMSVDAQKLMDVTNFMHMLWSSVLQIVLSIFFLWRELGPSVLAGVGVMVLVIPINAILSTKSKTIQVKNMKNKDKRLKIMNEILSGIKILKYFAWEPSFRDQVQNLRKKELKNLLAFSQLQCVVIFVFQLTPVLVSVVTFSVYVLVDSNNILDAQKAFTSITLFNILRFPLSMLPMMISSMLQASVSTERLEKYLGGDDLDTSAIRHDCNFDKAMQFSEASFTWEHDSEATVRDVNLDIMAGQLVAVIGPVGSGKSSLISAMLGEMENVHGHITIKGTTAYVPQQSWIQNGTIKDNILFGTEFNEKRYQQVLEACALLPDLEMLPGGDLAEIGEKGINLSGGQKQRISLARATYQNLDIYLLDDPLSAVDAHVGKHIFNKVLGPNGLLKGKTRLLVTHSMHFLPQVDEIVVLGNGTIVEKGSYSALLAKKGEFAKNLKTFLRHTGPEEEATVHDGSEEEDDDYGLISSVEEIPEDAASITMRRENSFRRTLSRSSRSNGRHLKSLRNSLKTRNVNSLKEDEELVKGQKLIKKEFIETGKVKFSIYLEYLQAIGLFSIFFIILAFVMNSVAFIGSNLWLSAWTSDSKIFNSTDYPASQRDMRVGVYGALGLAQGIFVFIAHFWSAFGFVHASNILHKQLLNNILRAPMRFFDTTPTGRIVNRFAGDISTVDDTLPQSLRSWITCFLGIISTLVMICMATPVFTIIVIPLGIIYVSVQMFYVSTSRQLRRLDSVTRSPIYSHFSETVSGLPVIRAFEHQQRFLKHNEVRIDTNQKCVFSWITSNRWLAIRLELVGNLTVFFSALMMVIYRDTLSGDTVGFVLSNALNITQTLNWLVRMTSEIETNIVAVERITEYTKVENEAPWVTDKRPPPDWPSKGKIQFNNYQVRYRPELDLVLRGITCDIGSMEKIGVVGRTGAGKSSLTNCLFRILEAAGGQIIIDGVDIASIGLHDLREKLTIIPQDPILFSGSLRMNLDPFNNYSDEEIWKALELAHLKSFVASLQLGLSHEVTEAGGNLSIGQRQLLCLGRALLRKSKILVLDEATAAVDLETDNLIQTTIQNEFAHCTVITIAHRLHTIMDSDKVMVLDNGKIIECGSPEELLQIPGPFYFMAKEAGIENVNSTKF

SMILES | MIC [9] [µg/mL] | IC50 [11] [nM] | MIC [12] [ng/mL] | MIC [13] [µg/mL] | MIC [14] [µg/mL] | MIC [15] [µg/mL] | MIC [16] [µg/mL] | MIC [17] [µg/mL] | MIC [18] [µg/mL] | logD [19] | fraction unbound [20] | solubility [21] [µM] | Ratio [22] | clearance [23] [mL/min/kg] | pKa [24] | fraction unbound [25] | bioavailability [26] [%] | clearance [27] [mL/min/kg] | fraction unbound [28] | fraction unbound [29] | further results
COCC(COC)NC(=O)c1nc(N2CC[C@@H](NC(=O)c3[nH]c(C)c(Cl)c3Cl)[C@@H](OC)C2)sc1C(=O)O | 0.1 (≈ 0.173 µM) | < 10 | 16 (≈ 0.0277 µM) | 0.016 (≈ 0.0277 µM) | 0.05 (≈ 0.0864 µM) | 0.049 (≈ 0.0847 µM) | < 0.008 | 23 (≈ 39.8 µM) | 1.3 (≈ 2.25 µM) | 1 | 0.021 | 860 (≈ 497 µg/mL) | 2.3 | 18 | 4.5 | 0.042 | 25 | 5.35 | 0.038 | 0.12 | deltalog10CFU [1]: -0.16; AUC [2]: 148 µg·h/mL; fAUC [3]: 6.26 µg·h/mL; MIC [4]: 0.03 µg/mL (≈ 0.0519 µM); EC50 [5]: > 200 µM; IC50 [6]: 200 µM; EC50 [7]: > 200 µM; IC50 [8]: 75 µM; clearance [10]: 13 mL/min/kg; bioavailability [30]: 29%; clearance [31]: 1.6 mL/min/kg; clearance [32]: 3 mL/min/kg
CC[C@H]1OC(=O)[C@H](C)[C@@H](O[C@H]2C[C@@](C)(OC)[C@@H](O)[C@H](C)O2)[C@H](C)[C@@H](O[C@@H]2O[C@H](C)C[C@H](N(C)C)[C@H]2O)[C@](C)(O)C[C@@H](C)CN(C)[C@H](C)[C@@H](O)[C@]1(C)O [AZITHROMYCIN] |  |  |  |  |  |  |  |  |  |  |  |  |  |  |  |  |  |  |  |  | MIC90 [33]: > 128 µg/mL; MIC90 [34]: > 128 µg/mL; MIC90 [35]: > 128 µg/mL; MIC90 [36]: 2 µg/mL (≈ 2.67 µM); MIC90 [9]: 2 µg/mL (≈ 2.67 µM)
C[C@H]1COc2c(N3CCN(C)CC3)c(F)cc3c(=O)c(C(=O)O)cn1c23.C[C@H]1COc2c(N3CCN(C)CC3)c(F)cc3c(=O)c(C(=O)O)cn1c23.O [LEVOFLOXACIN] |  |  |  |  |  |  |  |  |  |  |  |  |  |  |  |  |  |  |  |  | MIC90 [33]: 32 µg/mL; MIC90 [37]: 64 µg/mL; MIC90 [34]: 32 µg/mL; MIC90 [38]: 64 µg/mL; MIC90 [35]: > 128 µg/mL; MIC90 [36]: 0.015 µg/mL; MIC90 [9]: 0.015 µg/mL
CO[C@H]1CN(c2nc(-c3ncnn3C)c(C(=O)O)s2)CC[C@H]1NC(=O)c1[nH]c(C)c(Cl)c1Cl | 0.12 (≈ 0.233 µM) | < 10 | 7 (≈ 0.0136 µM) | 0.016 (≈ 0.0311 µM) | 0.063 (≈ 0.122 µM) | 0.04 (≈ 0.0778 µM) | 0.026 (≈ 0.0505 µM) | 32 (≈ 62.2 µM) | 0.46 (≈ 0.894 µM) | 0.15 | 0.032 | 630 (≈ 324 µg/mL) | 1.25 | 17 | 4.5 | 0.097 | 74 | 7.4 | 0.088 | 0.2 | deltalog10CFU [1]: 1.54; AUC [2]: 204 µg·h/mL; fAUC [3]: 19.8 µg·h/mL; MIC [4]: 0.03 µg/mL (≈ 0.0583 µM); EC50 [5]: 140 µM; IC50 [6]: > 200 µM; EC50 [7]: 110 µM; IC50 [8]: > 200 µM; bioavailability [39]: 65%; bioavailability [30]: 70%; clearance [31]: 1.6 mL/min/kg
CC(=O)NC[C@H]1CN(c2ccc(N3CCOCC3)c(F)c2)C(=O)O1 [LINEZOLID] |  |  |  |  |  |  |  |  |  |  |  |  |  |  |  |  |  |  |  |  | MIC [40]: 1 µg/mL (≈ 2.96 µM); MIC [41]: 1 µg/mL (≈ 2.96 µM); MIC [42]: 0.5 µg/mL (≈ 1.48 µM)
CO[C@H]1CN(c2nc(-c3ncccn3)c(C(=O)O)s2)CC[C@H]1NC(=O)c1[nH]c(C)c(Cl)c1Cl | 0.2 (≈ 0.391 µM) | < 10 | 8 (≈ 0.0156 µM) | 0.016 (≈ 0.0313 µM) | 0.09 (≈ 0.176 µM) | 0.12 (≈ 0.235 µM) | 0.031 (≈ 0.0606 µM) | 23 (≈ 45 µM) | 0.5 (≈ 0.978 µM) | 0.54 | 0.096 | 350 (≈ 179 µg/mL) | 1.25 | 34 | 5.2 | 0.18 | 100 | 22 | 0.19 | 0.24 | deltalog10CFU [43]: -1.57; AUC [44]: 37600 ng·h/mL; fAUC [45]: 6.7 µg·h/mL; MIC [46]: 0.06 µg/mL (≈ 0.117 µM); clearance [10]: 18 mL/min/kg; bioavailability [39]: 100%; bioavailability [30]: 100%; clearance [31]: 1.9 mL/min/kg; clearance [32]: 9.3 mL/min/kg
